Experimental data from ChEMBL document CHEMBL5058577, “EUbOPEN Chemogenomics Library 2 (Multiplex)” (2022).

Tested on: HEK-293T
Experiment: Multiplex assay against HEK293T
Type: toxicity, cell-based
Conditions: human
Summary of the method: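 Imaging took place on a CQ1 microscope at 37°C and 5% CO2 once compound had been added to live cells stained at seeding with Hoechst33342, BioTracker Green Microtubule Cytoskeleton Dye, MitoTracker Red and Annexin V Alexa Fluor 680. CellPathfinder machine-learning gating classed cells as Hoechst high-intensity objects or normal cells, classed normal cells as having healthy, pyknosed or fragmented nuclei, and classed pyknosed cells as mitotic or apoptotic. Tubulin, mitochondrial-mass and membrane-permeability phenotypes are per cents of the healthy-nucleus cells.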

[1] = 12 h, 1 µM, compound concentration 1 uM, replicate 1
[2] = 12 h, 1 µM, compound concentration 1 uM, replicate 2
[3] = 12 h, 10 µM, compound concentration 10 uM, replicate 1
[4] = 12 h, 10 µM, compound concentration 10 uM, replicate 2
[5] = 24 h, 1 µM, compound concentration 1 uM, replicate 1
[6] = 24 h, 1 µM, compound concentration 1 uM, replicate 2
[7] = 24 h, 10 µM, compound concentration 10 uM, replicate 1
[8] = 24 h, 10 µM, compound concentration 10 uM, replicate 2
[9] = 48 h, 1 µM, compound concentration 1 uM, replicate 1
[10] = 48 h, 1 µM, compound concentration 1 uM, replicate 2
[11] = 48 h, 10 µM, compound concentration 10 uM, replicate 1
[12] = 48 h, 10 µM, compound concentration 10 uM, replicate 2

CC(F)(F)CN1CCOc2c(nn(-c3ccccc3Cl)c2-c2ccc(Cl)cc2)C1=O
Population Apoptotic (%) [1]: 29%
Population Healthy Nuclei (%) [1]: 77%
Population Membrane Permeable-Phenotype (%) [1]: 0%
Population Mitochondria Different-Phenotype (%) [1]: 43%
Population Mitotic Cells (%) [1]: 70%
Population Normal (%) [1]: 93%
Population Pyknosed Nuclei (%) [1]: 12%
Total Cell Count [1]: 397
Population Apoptotic (%) [2]: 64%
Population Healthy Nuclei (%) [2]: 78%
Population Mitochondria Different-Phenotype (%) [2]: 53%
Population Mitotic Cells (%) [2]: 35%
Population Normal (%) [2]: 91%
Population Pyknosed Nuclei (%) [2]: 16%
Total Cell Count [2]: 369
Population Apoptotic (%) [3]: 57%
Population Healthy Nuclei (%) [3]: 73%
Population Membrane Permeable-Phenotype (%) [3]: 0%
Population Mitochondria Different-Phenotype (%) [3]: 78%
Population Mitotic Cells (%) [3]: 42%
Population Normal (%) [3]: 89%
Population Pyknosed Nuclei (%) [3]: 22%
Total Cell Count [3]: 384
Population Apoptotic (%) [4]: 43%
Population Healthy Nuclei (%) [4]: 75%
Population Mitochondria Different-Phenotype (%) [4]: 84%
Population Mitotic Cells (%) [4]: 56%
Population Normal (%) [4]: 94%
Population Pyknosed Nuclei (%) [4]: 18%
Total Cell Count [4]: 397
Population Apoptotic (%) [5]: 25%
Population Healthy Nuclei (%) [5]: 79%
Population Membrane Permeable-Phenotype (%) [5]: 0%
Population Mitochondria Different-Phenotype (%) [5]: 22%
Population Mitotic Cells (%) [5]: 74%
Population Normal (%) [5]: 97%
Population Pyknosed Nuclei (%) [5]: 11%
Total Cell Count [5]: 568
Population Apoptotic (%) [6]: 43%
Population Healthy Nuclei (%) [6]: 84%
Population Mitochondria Different-Phenotype (%) [6]: 31%
Population Mitotic Cells (%) [6]: 56%
Population Normal (%) [6]: 93%
Population Pyknosed Nuclei (%) [6]: 8%
Total Cell Count [6]: 478
Population Apoptotic (%) [7]: 57%
Population Healthy Nuclei (%) [7]: 76%
Population Membrane Permeable-Phenotype (%) [7]: 0%
Population Mitochondria Different-Phenotype (%) [7]: 71%
Population Mitotic Cells (%) [7]: 42%
Population Normal (%) [7]: 92%
Population Pyknosed Nuclei (%) [7]: 15%
Total Cell Count [7]: 450
Population Apoptotic (%) [8]: 41%
Population Healthy Nuclei (%) [8]: 80%
Population Mitochondria Different-Phenotype (%) [8]: 79%
Population Mitotic Cells (%) [8]: 58%
Population Normal (%) [8]: 94%
Total Cell Count [8]: 477
Population Apoptotic (%) [9]: 22%
Population Healthy Nuclei (%) [9]: 77%
Population Membrane Permeable-Phenotype (%) [9]: 1%
Population Mitochondria Different-Phenotype (%) [9]: 14%
Population Mitotic Cells (%) [9]: 77%
Population Normal (%) [9]: 99%
Population Pyknosed Nuclei (%) [9]: 7%
Total Cell Count [9]: 1015
Population Apoptotic (%) [10]: 25%
Population Healthy Nuclei (%) [10]: 79%
Population Mitochondria Different-Phenotype (%) [10]: 23%
Population Mitotic Cells (%) [10]: 74%
Population Normal (%) [10]: 97%
Total Cell Count [10]: 734
Population Apoptotic (%) [11]: 55%
Population Healthy Nuclei (%) [11]: 74%
Population Membrane Permeable-Phenotype (%) [11]: 0%
Population Mitochondria Different-Phenotype (%) [11]: 62%
Population Mitotic Cells (%) [11]: 44%
Population Normal (%) [11]: 93%
Total Cell Count [11]: 540
Population Apoptotic (%) [12]: 35%
Population Healthy Nuclei (%) [12]: 78%
Population Mitochondria Different-Phenotype (%) [12]: 68%
Population Mitotic Cells (%) [12]: 65%
Population Pyknosed Nuclei (%) [12]: 11%
Total Cell Count [12]: 558

CCCCCCNC(=O)Nc1ccc(S(=O)(=O)Nc2ccc(CCNC[C@H](O)COc3ccc(O)cc3)cc2)cc1 [L-755507]
Population Apoptotic (%) [1]: 35%
Population Fragmented Nuclei (%) [1]: 8%
Population Healthy Nuclei (%) [1]: 84%
Population Hoechst High Intensity Objects (%) [1]: 7%
Population Membrane Permeable-Phenotype (%) [1]: 0%
Population Mitochondria Different-Phenotype (%) [1]: 39%
Population Mitotic Cells (%) [1]: 64%
Population Normal (%) [1]: 92%
Population Pyknosed Nuclei (%) [1]: 7%
Population Tubulin-Different-Phenotype (%) [1]: 28%
Total Cell Count [1]: 494
Population Apoptotic (%) [2]: 31%
Population Fragmented Nuclei (%) [2]: 6%
Population Healthy Nuclei (%) [2]: 83%
Population Mitochondria Different-Phenotype (%) [2]: 64%
Population Mitotic Cells (%) [2]: 68%
Population Pyknosed Nuclei (%) [2]: 10%
Population Tubulin-Different-Phenotype (%) [2]: 32%
Total Cell Count [2]: 403
Population Apoptotic (%) [3]: 58%
Population Fragmented Nuclei (%) [3]: 10%
Population Healthy Nuclei (%) [3]: 74%
Population Hoechst High Intensity Objects (%) [3]: 17%
Population Membrane Permeable-Phenotype (%) [3]: 0%
Population Mitochondria Different-Phenotype (%) [3]: 69%
Population Mitotic Cells (%) [3]: 41%
Population Normal (%) [3]: 82%
Population Pyknosed Nuclei (%) [3]: 14%
Population Tubulin-Different-Phenotype (%) [3]: 68%
Total Cell Count [3]: 384
Population Apoptotic (%) [4]: 71%
Population Fragmented Nuclei (%) [4]: 8%
Population Healthy Nuclei (%) [4]: 79%
Population Hoechst High Intensity Objects (%) [4]: 7%
Population Mitochondria Different-Phenotype (%) [4]: 87%
Population Mitotic Cells (%) [4]: 28%
Population Normal (%) [4]: 92%
Population Pyknosed Nuclei (%) [4]: 11%
Population Tubulin-Different-Phenotype (%) [4]: 61%
Total Cell Count [4]: 341
Population Apoptotic (%) [5]: 19%
Population Fragmented Nuclei (%) [5]: 9%
Population Healthy Nuclei (%) [5]: 80%
Population Hoechst High Intensity Objects (%) [5]: 5%
Population Membrane Permeable-Phenotype (%) [5]: 0%
Population Mitochondria Different-Phenotype (%) [5]: 20%
Population Mitotic Cells (%) [5]: 80%
Population Normal (%) [5]: 94%
Population Pyknosed Nuclei (%) [5]: 9%
Population Tubulin-Different-Phenotype (%) [5]: 20%
Total Cell Count [5]: 634
Population Apoptotic (%) [6]: 30%
Population Fragmented Nuclei (%) [6]: 11%
Population Hoechst High Intensity Objects (%) [6]: 4%
Population Mitochondria Different-Phenotype (%) [6]: 42%
Population Mitotic Cells (%) [6]: 70%
Population Normal (%) [6]: 95%
Population Pyknosed Nuclei (%) [6]: 7%
Population Tubulin-Different-Phenotype (%) [6]: 22%
Total Cell Count [6]: 547
Population Apoptotic (%) [7]: 26%
Population Fragmented Nuclei (%) [7]: 8%
Population Healthy Nuclei (%) [7]: 80%
Population Hoechst High Intensity Objects (%) [7]: 14%
Population Membrane Permeable-Phenotype (%) [7]: 0%
Population Mitochondria Different-Phenotype (%) [7]: 59%
Population Mitotic Cells (%) [7]: 73%
Population Normal (%) [7]: 85%
Population Pyknosed Nuclei (%) [7]: 11%
Population Tubulin-Different-Phenotype (%) [7]: 42%
Total Cell Count [7]: 461
Population Apoptotic (%) [8]: 48%
Population Fragmented Nuclei (%) [8]: 7%
Population Healthy Nuclei (%) [8]: 83%
Population Hoechst High Intensity Objects (%) [8]: 9%
Population Mitochondria Different-Phenotype (%) [8]: 68%
Population Mitotic Cells (%) [8]: 51%
Population Normal (%) [8]: 90%
Population Pyknosed Nuclei (%) [8]: 9%
Population Tubulin-Different-Phenotype (%) [8]: 51%
Total Cell Count [8]: 402
Population Apoptotic (%) [9]: 10%
Population Fragmented Nuclei (%) [9]: 12%
Population Healthy Nuclei (%) [9]: 81%
Population Hoechst High Intensity Objects (%) [9]: 3%
Population Membrane Permeable-Phenotype (%) [9]: 2%
Population Mitochondria Different-Phenotype (%) [9]: 16%
Population Mitotic Cells (%) [9]: 89%
Population Normal (%) [9]: 96%
Population Pyknosed Nuclei (%) [9]: 6%
Population Tubulin-Different-Phenotype (%) [9]: 15%
Total Cell Count [9]: 1052
Population Apoptotic (%) [10]: 15%
Population Fragmented Nuclei (%) [10]: 13%
Population Healthy Nuclei (%) [10]: 80%
Population Hoechst High Intensity Objects (%) [10]: 5%
Population Mitochondria Different-Phenotype (%) [10]: 24%
Population Mitotic Cells (%) [10]: 84%
Population Normal (%) [10]: 94%
Population Tubulin-Different-Phenotype (%) [10]: 20%
Total Cell Count [10]: 775
Population Apoptotic (%) [11]: 46%
Population Fragmented Nuclei (%) [11]: 15%
Population Healthy Nuclei (%) [11]: 75%
Population Hoechst High Intensity Objects (%) [11]: 11%
Population Membrane Permeable-Phenotype (%) [11]: 1%
Population Mitochondria Different-Phenotype (%) [11]: 36%
Population Mitotic Cells (%) [11]: 53%
Population Normal (%) [11]: 88%
Population Pyknosed Nuclei (%) [11]: 9%
Population Tubulin-Different-Phenotype (%) [11]: 32%
Total Cell Count [11]: 598
Population Apoptotic (%) [12]: 65%
Population Fragmented Nuclei (%) [12]: 13%
Population Healthy Nuclei (%) [12]: 80%
Population Hoechst High Intensity Objects (%) [12]: 8%
Population Membrane Permeable-Phenotype (%) [12]: 0%
Population Mitochondria Different-Phenotype (%) [12]: 47%
Population Mitotic Cells (%) [12]: 34%
Population Normal (%) [12]: 91%
Population Pyknosed Nuclei (%) [12]: 5%
Population Tubulin-Different-Phenotype (%) [12]: 39%
Total Cell Count [12]: 596
